For 15 compounds, IC50 results are on record in ChEMBL document CHEMBL1137139, “Synthesis of potent taxoids for tumor-specific delivery using monoclonal antibodies” (Bioorg Med Chem Lett, 2004).

pIC50: −log10 of the molar value.

Assay type in all cases: functional, cell-based
In one assay the test system is MCF7. In words: Compound was tested for its cytotoxicity by inhibiting the growth of MCF-7 cell line after 72 h. The note with it: Homo sapiens, MCF7, 72 h.
In assay [1] the test system is A549. The experiment in a line: Compound was tested for its cytotoxicity by inhibiting the growth of A-549 cell line after 72 h. Conditions: Homo sapiens, A549, 72 h.
In assay [2] the test system is A549. The experiment in a line: Concentration of compound that inhibits 50% of growth of Compound was tested for its cytotoxicity by inhibiting the growth of. The note with it: Homo sapiens.
The test system of assay [3] is A549. In words: Concentration of compound that Compound was tested for its cytotoxicity by inhibiting the growth of A-549 cell line after 72 h. Conditions: Homo sapiens, A549, 72 h. The method, boiled down: (§1)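 Human cancer cell lines were exposed to the compound continuously for 72 h, and growth inhibition was measured. IC50 was taken as the concentration that inhibits 50% of cell-line growth.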

The test system of another assay is A-431. In words: Cytotoxic effect on A431 cell proliferation after 72 hr. The note with it: Homo sapiens, A-431, 72 h. The method in brief: as §1

As for `COc1cccc(C(=O)O[C@H]2[C@@H]3[C@]4(OC(C)=O)CO[C@@H]4C[C@H](O)[C@@]3(C)C(=O)[C@H](OC(=O)CCSSC)C3=C(C)[C@@H](OC(=O)[C@H](O)[C@H](C=C(C)C)NC(=O)OC(C)(C)C)C[C@]2(O)C3(C)C)c1`, the pIC50 with MCF7 is 10.42; in the assay with A549 [1], 10.00.

Regarding `CC(=O)O[C@H]1C(=O)[C@@]2(C)[C@H]([C@H](OC(=O)c3cc(F)cc(F)c3)[C@]3(O)C[C@H](OC(=O)[C@H](O)[C@H](C=C(C)C)NC(=O)OC(C)(C)C)C(C)=C1C3(C)C)[C@]1(OC(C)=O)CO[C@@H]1C[C@@H]2O`, the pIC50 in the assay on A549 [2] was 10.00; with MCF7, 10.40.

Turning to `CSSCCC(=O)O[C@H]1C(=O)[C@@]2(C)[C@H]([C@H](OC(=O)c3cccc(Cl)c3)[C@]3(O)C[C@H](OC(=O)[C@H](O)[C@H](C=C(C)C)NC(=O)OC(C)(C)C)C(C)=C1C3(C)C)[C@]1(OC(C)=O)CO[C@@H]1C[C@@H]2O`, the results for the pIC50 in the assay on MCF7 and in the assay with A549 [3] were 10.10 and 9.54, respectively.

Turning to `COc1cccc(C(=O)O[C@H]2[C@@H]3[C@]4(OC(C)=O)CO[C@@H]4C[C@H](O)[C@@]3(C)C(=O)[C@H](OC(C)=O)C3=C(C)[C@@H](OC(=O)[C@H](O)[C@H](C=C(C)C)NC(=O)OC(C)(C)C)C[C@]2(O)C3(C)C)c1`, the pIC50 is 10.70 in the assay on MCF7 and 10.40 in the assay with A549 [1].

Take `COc1ccc(OC)c(C(=O)O[C@H]2[C@@H]3[C@]4(OC(C)=O)CO[C@@H]4C[C@H](O)[C@@]3(C)C(=O)[C@H](OC(=O)CCSSC)C3=C(C)[C@@H](OC(=O)[C@H](O)[C@H](C=C(C)C)NC(=O)OC(C)(C)C)C[C@]2(O)C3(C)C)c1`: the pIC50 in the assay with MCF7 was 10.40; with A549 [1], 10.10.

`CSSc1cccc(C(=O)O[C@H]2[C@@H]3[C@]4(OC(C)=O)CO[C@@H]4C[C@H](O)[C@@]3(C)C(=O)[C@H](OC(C)=O)C3=C(C)[C@@H](OC(=O)[C@H](O)[C@H](C=C(C)C)NC(=O)OC(C)(C)C)C[C@]2(O)C3(C)C)c1`: the pIC50 in the assay with A-431 and in the assay with A549 [1] was under 8.52 in each case.

For `CSSCCC(=O)O[C@H]1C(=O)[C@@]2(C)[C@H]([C@H](OC(=O)c3cccc(N(C)C)c3)[C@]3(O)C[C@H](OC(=O)[C@H](O)[C@H](C=C(C)C)NC(=O)OC(C)(C)C)C(C)=C1C3(C)C)[C@]1(OC(C)=O)CO[C@@H]1C[C@@H]2O`, the pIC50 with MCF7 is 8.52; with A549 [1] it was under 8.52.

In the case of `CSSCCC(=O)O[C@H]1C[C@H]2OC[C@@]2(OC(C)=O)[C@H]2[C@H](OC(=O)c3ccccc3)[C@]3(O)C[C@H](OC(=O)[C@H](O)[C@H](C=C(C)C)NC(=O)OC(C)(C)C)C(C)=C([C@@H](O)C(=O)[C@]12C)C3(C)C`, the figures for the pIC50 in the assay on A-431 and in the assay with A549 [1] were 9.52 and 9.70, respectively.

For the compound `CCC(=O)O[C@H]1C(=O)[C@@]2(C)[C@H]([C@H](OC(=O)c3ccccc3)[C@]3(O)C[C@H](OC(=O)[C@H](O)[C@H](CC(C)C)NC(=O)CCSSC)C(C)=C1C3(C)C)[C@]1(OC(C)=O)CO[C@@H]1C[C@@H]2O`, the pIC50 in the assay on A-431 and in the assay with A549 [1] was under 8.52 throughout.

Turning to `CC(=O)O[C@H]1C(=O)[C@@]2(C)[C@H]([C@H](OC(=O)c3cccc(Cl)c3)[C@]3(O)C[C@H](OC(=O)[C@H](O)[C@H](C=C(C)C)NC(=O)OC(C)(C)C)C(C)=C1C3(C)C)[C@]1(OC(C)=O)CO[C@@H]1C[C@@H]2O`, the pIC50 in the assay on MCF7 is 10.70; in the assay on A549 [1], 10.52.

Consider `CSSCCC(=O)O[C@H]1C(=O)[C@@]2(C)[C@H]([C@H](OC(=O)c3cc(F)cc(F)c3)[C@]3(O)C[C@H](OC(=O)[C@H](O)[C@H](C=C(C)C)NC(=O)OC(C)(C)C)C(C)=C1C3(C)C)[C@]1(OC(C)=O)CO[C@@H]1C[C@@H]2O`, for which the pIC50 was 9.82 in the assay with MCF7 and 9.44 in the assay on A549 [1].

With `CSSCCC(=O)N[C@@H](CC(C)C)[C@@H](O)C(=O)O[C@H]1C[C@@]2(O)[C@@H](OC(=O)c3ccccc3)[C@@H]3[C@]4(OC(C)=O)CO[C@@H]4C[C@H](O)[C@@]3(C)C(=O)[C@H](OC(=O)N3CCOCC3)C(=C1C)C2(C)C`, the pIC50 with A-431 is 8.55; in the assay with A549 [1], under 8.52.

As to `COc1ccc(OC)c(C(=O)O[C@H]2[C@@H]3[C@]4(OC(C)=O)CO[C@@H]4C[C@H](O)[C@@]3(C)C(=O)[C@H](OC(C)=O)C3=C(C)[C@@H](OC(=O)[C@H](O)[C@H](C=C(C)C)NC(=O)OC(C)(C)C)C[C@]2(O)C3(C)C)c1`, the pIC50 in the assay on MCF7 and in the assay on A549 [1] was 10.52 throughout.

On to `CSSCCC(=O)O[C@@H](C(=O)O[C@H]1C[C@@]2(O)[C@@H](OC(=O)c3ccccc3)[C@@H]3[C@]4(OC(C)=O)CO[C@@H]4C[C@H](O)[C@@]3(C)C(=O)[C@H](OC(C)=O)C(=C1C)C2(C)C)[C@H](C=C(C)C)NC(=O)OC(C)(C)C`, for which the figures for the pIC50 with A-431 and in the assay on A549 [1] were under 8.52 and 9.05, respectively.

With `CC(=O)O[C@H]1C(=O)[C@@]2(C)[C@H]([C@H](OC(=O)c3cccc(N(C)C)c3)[C@]3(O)C[C@H](OC(=O)[C@H](O)[C@H](C=C(C)C)NC(=O)OC(C)(C)C)C(C)=C1C3(C)C)[C@]1(OC(C)=O)CO[C@@H]1C[C@@H]2O`, the pIC50 in the assay with MCF7 and in the assay with A549 [1] was 9.00 throughout.
